Compound activity from PubChem.
Shown are actives, neighbours in structure and some others; about 4.3% of the full set was active somewhere.
MC4R ag barr: activates human MC4R beta-arrestin recruitment; P32245; U2OS MC4R beta-arrestin complementation, luminescence; percent of melanotan II response, DMSO zero; activation, % at 8.9 µM; 360,000 tested, 0.98% active;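 active = activation above a per-plate cutoff, the mean activation of sample wells on that plate plus 3 SD, cut at about 8% in these data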
m5-HT2A agonist: mouse HTR2A agonism via beta-arrestin recruitment; CHO-K1 mHTR2A beta-arrestin complementation, luminescence; percent of 30 µM serotonin response; 360,000 tested, 0.66% active; activation, % at 7.6 µM; P35363;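 active = activation above a run cutoff, the mean activation of all tested compounds plus 3 SD, cut at about 14% in these data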
Target sequence (P35363 whole entry, looked up): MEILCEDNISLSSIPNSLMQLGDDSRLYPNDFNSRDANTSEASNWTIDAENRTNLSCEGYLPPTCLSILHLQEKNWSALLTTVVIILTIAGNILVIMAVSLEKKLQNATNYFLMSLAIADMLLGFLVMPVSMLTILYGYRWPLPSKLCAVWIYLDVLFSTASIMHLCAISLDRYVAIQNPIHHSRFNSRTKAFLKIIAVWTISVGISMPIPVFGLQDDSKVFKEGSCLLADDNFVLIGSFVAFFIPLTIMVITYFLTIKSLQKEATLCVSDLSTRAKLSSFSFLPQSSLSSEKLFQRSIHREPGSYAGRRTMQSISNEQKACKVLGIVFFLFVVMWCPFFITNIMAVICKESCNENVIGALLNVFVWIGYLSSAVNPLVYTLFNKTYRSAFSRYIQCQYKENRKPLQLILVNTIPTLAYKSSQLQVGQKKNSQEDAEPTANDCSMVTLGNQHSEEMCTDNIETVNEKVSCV
TAAR1 antag: human TAAR1 antagonism; Q96RJ0; CHO RD-HGA16 TAAR1, Fluo-8 calcium fluorescence, antagonist; inhibition, % at 3 µM; 360,000 tested, 1.5% active; AID 624466;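 active = inhibition above a per-plate cutoff, the mean inhibition of test compounds on that plate plus 3 SD, cut at about 49% in these data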
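Assay system: RD-HGA16 CHO cells with stable hTAAR1 and Gα16 / Reagent: EC80 β-phenethylamine stimulus / Doses: 3 µM, single point / Timing: dye loading 75 min at 37 °C, then 30 min room temperature / Measured by: Fluo-8 intracellular calcium dye fluorescence, real-time kinetic reads / Controls: vehicle wells and EC80 agonist wells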
TAAR1 agonist: human TAAR1 agonism; 360,000 tested, 0.99% active; AID 624467; CHO RD-HGA16 TAAR1, Fluo-8 calcium fluorescence; vehicle wells 0%, saturating PEA agonist 100%; activation, % at 3 µM;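 active = activation above the mean activation of all test compounds in the run plus 3 SD, cut at about 38% in these data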
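Signal – calcium-sensitive Fluo-8 signal, excitation 470-495, emission 515-575 nm · System – RD-HGA16 (CHO) cells co-expressing Gα16 and hTAAR1 · Incubation – 17-24 h seeding, 75 min 37 °C dye, 30 min RT · Compound dosing – 3 µM single concentration · Repeats – no replicates (n 1)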
MC4R antagonist: human MC4R antagonism in cAMP assay; P32245; MC4R-expressing cells, MTII-stimulated cAMP, LANCE TR-FRET; 360,000 tested, 0.48% active; inhibition, % at 6.5 µM;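 active = inhibition above its plate's cutoff, the mean of tested wells on that plate plus 3 SD, cut at about 29% in these data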
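Material: human MC4R-expressing U2OS cells. Probe or stimulus: Melanotan II challenge. Dosing: 6.5 µM single dose. Times: 30-min compound, 1-h challenge, 1-h detection, room temperature. Technique: TR-FRET with Eu-cAMP and labeled anti-cAMP, 671 nm. Replication: singlicate.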
Beta2AR agonist: agonists of human beta-2 adrenergic receptor inducing internalization; P07550; Am2.2-beta2AR cells, FAP receptor internalization, flow cytometry; response, % (concentration not given with the values); 340,000 tested, 0.43% active; AID 504454;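 active = response above a set limit, near 3 SD of response in nonfluorescent compounds, cut at about 42% in these data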
OPRM1 ag: activates human mu opioid receptor in HTR2A counterscreen; shares compounds with m5-HT2A agonist; U2OS OPRM1 beta-arrestin PathHunter, luminescence; DMSO 0%, DAMGO 9.3 µM 100%; activation, % at 9.3 µM; 2,300 tested, 5.3% active; AID 624380;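 active = mean activation above the mean of DMSO-only wells plus 3 SD, cut at about 0.5% in these data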
m5-HT2A ag conf: mouse HTR2A agonism confirmed. CHO-K1 PathHunter beta-arrestin recruitment, luminescence; DMSO 0%, 30 µM serotonin 100%. shares compounds with m5-HT2A agonist. 2,300 tested, 19% active. activation, % at 7.6 µM;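 active = mean activation across triplicates above the hit threshold derived in the original primary screen, cut at about 15% in these data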
Numbers stand for hits; i = inactive; nt = no result given.

SMILES	MC4R ag barr	m5-HT2A agonist	TAAR1 antag	TAAR1 agonist	MC4R antagonist	Beta2AR agonist	OPRM1 ag	m5-HT2A ag conf
COc1ccc(CCNC2=NCCS2)cc1OC	i	i	i	i	i	i	nt	nt
N#Cc1ccc(OCC(=O)Nc2ccc3[nH]c(=O)[nH]c3c2)cc1	i	i	i	i	i	i	nt	nt
CC(C)(C)c1ccc(CC(=O)N2CCC2(C)C(=O)NS(=O)(=O)c2cccc(OC(F)F)c2)cc1 (configuration not stated)	i	16.3	i	i	i	nt	i	i
CN(Cc1ccccc1C(F)(F)F)C(=O)C1CCC(=O)N(CC2CCCCC2)C1 (configuration not stated)	i	i	i	i	i	nt	nt	nt
CCO[C@@H]1OC(C(=O)NCc2ccccc2)=C[C@H](c2ccc3c(c2)OCO3)[C@H]1CCCO	i	i	i	i	i	i	nt	nt
CC(C)Cc1nnc(NC(=O)c2cc(-c3ccncc3)nc3ccccc23)s1	i	14.9	i	i	i	i	i	i
O=C(NC(=S)Nc1ccccc1N1CCCCC1)c1ccc(F)cc1Cl	i	17	i	i	i	i	i	i
O=C1/C(=C\c2cccc(O)c2)SC(=S)N1Cc1ccccc1	i	i	i	i	i	i	nt	nt
CC(C)CCNC(=O)CCn1c(=S)oc2ccccc21	i	18.6	i	i	i	i	i	i
COC(=O)c1cc2c(C)nn(C)c2s1	i	23	i	i	i	i	i	i
COc1cc(CN2CCNC(=O)C2CC(=O)N(C)CCN2CCOCC2)cc(OC)c1 (configuration not stated)	i	i	i	i	i	i	nt	nt
CCOc1ccc(CCNC(=O)c2ccc3c(=O)[nH]c4c(C(=O)NC(C)C)sc(=S)n4c3c2)cc1	i	19	i	i	i	i	i	i
O=C(C(=O)N1CCN(C(=O)c2ccccc2C(F)(F)F)CC1)c1cccc(C(F)(F)F)c1	nt	nt	i	i	nt	nt	nt	nt
CCCCCCCCN1C(=O)[C@H](CC(=O)N2CCC(c3ccccc3)CC2)C[C@@]2(C(=O)OC)CCCCC=C12	nt	i	i	i	nt	nt	nt	nt
Cc1csc2c(N3CCN(C(=O)Nc4ccc(OC(F)(F)F)cc4)CC3)ncnc12	i	14	i	i	i	i	i	i
Cc1ccc(S(=O)(=O)N2CCOCC2)cc1NC(=O)CNCc1cccnc1	i	28	i	i	i	i	i	75
CCn1c(SCC(=O)Nc2ccc(OC)c(OC)c2)nc2c(c1=O)SCC2	i	17	i	i	i	i	i	i
O=C(NCC(c1ccco1)N1CCN(c2ccccc2F)CC1)C1CCCCC1 (configuration not stated)	i	16.9	i	i	i	i	i	48.3
NC(CO)c1csc(Nc2ccc(C(=O)c3ccccc3)cc2)n1 (configuration not stated)	i	i	i	i	i	nt	nt	nt
O=S(=O)(Nc1ccc(-c2csc(-c3ccccc3)n2)cc1)c1ccc(F)cc1	i	i	i	i	i	i	nt	nt
Clc1ccc(CN2CCN(c3ncccn3)CC2)cc1	i	29	i	i	i	i	i	117
Cc1cc(C)cc(CC(=O)N2CCC2(C)C(=O)NS(=O)(=O)c2ccc(C#N)cc2)c1 (configuration not stated)	i	15.7	i	i	i	nt	i	i
CN(c1ccccc1C(=O)Nc1ccccc1C(=O)NCc1ccco1)S(C)(=O)=O	i	14.4	i	i	i	i	i	i
Cc1c(C(=O)NCCSCc2ccco2)cccc1[N+](=O)[O-]	i	i	i	i	i	i	nt	nt
COc1ccc(S(N)(=O)=O)cc1C(=O)OCC(=O)N1CCCC(C)C1 (configuration not stated)	i	i	i	i	i	i	nt	nt
SMILES	MC4R ag barr	m5-HT2A agonist	TAAR1 antag	TAAR1 agonist	MC4R antagonist	Beta2AR agonist	OPRM1 ag	m5-HT2A ag conf
CN1CCC(N(C)C(=O)COc2ccccc2-c2ccccc2)CC1	i	17.5	i	i	i	i	i	i
CCC(=O)Nc1cc2nn(-c3ccc(OC)cc3)nc2cc1C	i	i	i	i	i	i	nt	nt
CC(CC(=O)Nc1ccc2c(c1)c(=O)n(C)n2-c1cccs1)c1ccccc1 (configuration not stated)	i	i	i	i	i	nt	nt	nt
CC(=O)Nc1cccc(C(=O)OCC(=O)Nc2c(C)nn(-c3ccccc3)c2C)c1	i	i	i	i	i	i	nt	nt
CC1COC(c2cccn2Cc2ccccc2Cl)=N1 (configuration not stated)	i	24	i	i	i	i	i	i
COc1ccc(OCCN2CCC(C(=O)NC(c3ccc(Cl)cc3)c3ncccc3C)CC2)cc1 (configuration not stated)	i	i	nt	nt	i	nt	nt	nt
CCCCn1c(N)c(N(CCOC)C(=O)c2cc3c(s2)CCC(C)C3)c(=O)[nH]c1=O (configuration not stated)	i	15	i	i	i	i	i	i
CCCn1c(SCC(=O)NCCc2ccc(Cl)cc2Cl)n[nH]c1=O	i	15.9	i	i	i	i	i	i
CC(=O)Nc1ccc(NC(=O)c2cc(-n3cnnc3)ccc2Cl)cc1	i	15.9	i	i	i	i	i	i
Cc1ccc(S(=O)(=O)N2CCOCC2)cc1NC(=O)COC(=O)c1ccc2c(c1)OCCO2	i	17	i	i	i	i	i	i
Cc1nccn1CCC(=O)NC1CC(C)(C)Cc2c1cnn2-c1ccccc1 (configuration not stated)	i	i	i	i	i	nt	nt	nt
O=C(COC(=O)CSc1ccc(Cl)cc1)NCCc1ccccc1	i	i	i	i	i	i	nt	nt
COc1ccc(-c2cc(CCCC(=O)NCCc3ccc(OC)cc3OC)no2)cc1	i	i	i	i	i	i	nt	nt
O=C(NC(=S)Nn1cnc2c(cnn2-c2ccccc2)c1=O)c1ccc(Cl)cc1	i	41.7	i	i	i	i	i	i
CC(=O)NC(CC(=O)Nc1ccc(S(=O)(=O)NC2=NCCCCC2)cc1)c1ccccc1 (configuration not stated)	i	i	i	i	i	i	nt	nt
C=CCN(c1ccccc1)S(=O)(=O)c1cccc(C(=O)Nc2ccc(N3CCOCC3)cc2)c1	i	i	i	i	i	i	nt	nt
NS(=O)(=O)OCc1ccc(C(F)(F)F)cc1	i	i	i	i	i	i	nt	nt
O=C(Nc1cc(=O)c2ccccc2o1)N1CCCCC1	i	i	i	i	i	i	nt	nt
O=C(O)/C=C\C(=O)Nc1ccc(N2CCN(c3ccc(Cl)c(Cl)c3)CC2)cc1	i	35	i	i	i	i	i	i
CCCN[C@H]1CCc2nc(N)sc2C1	i	59.9	i	i	i	i	i	142.1
CC1CCCC(C)N1C(=O)COC(=O)CSc1ccc([N+](=O)[O-])cc1 (configuration not stated)	i	i	i	i	i	i	nt	nt
